Data set [1] in a line: Intrinsic clearance in mouse liver microsomes. It is filed as ADME. As to conditions: read-out: CLH.
A further data set addresses hERG (KCNH2) (Homo sapiens, UniProt Q12809). Put plainly: Inhibition of human ERG channel by Patch clamp assay.
The next data set addresses Cytochrome P450 3A4 (Homo sapiens, UniProt P08684). The data set can be described thus: Inhibition of CYP3A4 (unknown origin). It is filed as ADME.
The target in another data set is Cytochrome P450 2D6 (Homo sapiens, UniProt P10635). Put plainly: Inhibition of CYP2D6 (unknown origin). The class given is ADME.
Cytochrome P450 2D6, sequence (P10635 whole entry): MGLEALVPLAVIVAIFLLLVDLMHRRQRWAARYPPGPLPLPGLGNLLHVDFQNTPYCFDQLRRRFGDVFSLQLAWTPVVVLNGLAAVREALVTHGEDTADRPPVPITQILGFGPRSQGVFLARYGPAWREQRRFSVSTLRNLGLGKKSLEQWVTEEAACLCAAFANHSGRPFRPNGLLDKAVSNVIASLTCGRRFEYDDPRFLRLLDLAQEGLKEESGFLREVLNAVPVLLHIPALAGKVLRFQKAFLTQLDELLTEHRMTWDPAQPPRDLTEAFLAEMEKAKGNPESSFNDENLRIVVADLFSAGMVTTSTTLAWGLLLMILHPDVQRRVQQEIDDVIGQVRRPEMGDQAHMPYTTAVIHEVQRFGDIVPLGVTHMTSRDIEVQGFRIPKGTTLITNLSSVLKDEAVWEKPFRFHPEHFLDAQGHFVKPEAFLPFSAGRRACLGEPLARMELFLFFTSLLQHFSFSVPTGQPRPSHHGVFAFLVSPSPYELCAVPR
The target of the next data set is Cytochrome P450 2C9 (Homo sapiens, UniProt P11712). Put plainly: Inhibition of CYP2C9 (unknown origin). The class given is ADME.
Cytochrome P450 2C9, sequence (P11712 whole entry): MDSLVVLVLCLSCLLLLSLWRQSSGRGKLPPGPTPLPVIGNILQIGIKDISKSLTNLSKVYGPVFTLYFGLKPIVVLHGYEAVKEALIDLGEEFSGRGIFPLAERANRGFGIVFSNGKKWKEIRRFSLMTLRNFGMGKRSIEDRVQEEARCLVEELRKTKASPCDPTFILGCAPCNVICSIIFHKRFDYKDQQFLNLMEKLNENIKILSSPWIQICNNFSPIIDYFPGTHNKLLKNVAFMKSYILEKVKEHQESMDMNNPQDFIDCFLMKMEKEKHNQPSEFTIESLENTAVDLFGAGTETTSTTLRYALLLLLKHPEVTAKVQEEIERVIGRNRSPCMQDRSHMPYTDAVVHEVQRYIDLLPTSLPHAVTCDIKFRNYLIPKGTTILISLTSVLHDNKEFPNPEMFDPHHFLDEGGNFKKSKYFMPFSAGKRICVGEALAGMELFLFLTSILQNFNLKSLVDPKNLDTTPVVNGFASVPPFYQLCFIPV
Another data set relates to MDR1 (P-gp). The data set can be described thus: Efflux ratio of permeability in pig LLC-PK1 cells expressing human MDR1. It is filed as ADME, cell-based, Sus scrofa. In short, it runs like this: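 Efflux ratio measured in LLC-PK1 cells stably expressing human MDR1 or mouse MDR1A.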
In a further data set the target is Cytochrome P450 2C19 (Homo sapiens, UniProt P33261). Put plainly: Inhibition of CYP2C19 (unknown origin). It is filed as ADME.
Cytochrome P450 2C19, sequence (P33261 whole entry): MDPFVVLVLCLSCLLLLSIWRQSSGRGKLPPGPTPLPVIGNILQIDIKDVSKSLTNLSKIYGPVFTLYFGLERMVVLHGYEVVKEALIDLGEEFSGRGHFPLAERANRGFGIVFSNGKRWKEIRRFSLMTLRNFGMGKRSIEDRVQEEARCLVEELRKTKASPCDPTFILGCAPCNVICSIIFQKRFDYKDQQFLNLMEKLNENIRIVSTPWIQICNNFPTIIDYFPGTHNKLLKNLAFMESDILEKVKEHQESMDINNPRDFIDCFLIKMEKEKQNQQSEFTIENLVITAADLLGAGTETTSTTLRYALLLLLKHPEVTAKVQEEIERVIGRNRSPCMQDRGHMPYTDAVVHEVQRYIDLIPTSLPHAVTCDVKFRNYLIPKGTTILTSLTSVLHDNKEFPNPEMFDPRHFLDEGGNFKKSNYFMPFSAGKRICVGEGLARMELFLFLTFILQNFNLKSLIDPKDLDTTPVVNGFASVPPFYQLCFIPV
A short description of data set [2]: Volume of distribution at steady state in mouse at 1.7 mg/kg, iv. It is filed as ADME, organism-based. Details: dose 1.7 mg/kg, route intravenous. Conditions: in vivo, read-out: Vdss. The gist of the method: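 Mouse PK, single iv dose of 1.7 mg/kg. Values are the average of two independent experiments.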
The nature of data set [3]: Oral bioavailability in mouse at 7.7 mg/kg. As to conditions: in vivo. The class given is ADME, organism-based. The gist of the method: (§1)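 Mouse PK after a 7.7 mg/kg oral dose. Brain/plasma ratio taken at 1.5 h. Values are the average of two independent experiments.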
The nature of data set [4]: Half life in mouse at 7.7 mg/kg, po. The class given is ADME, organism-based. Details: dose 7.7 mg/kg, route oral. Conditions: in vivo. The gist of the method: as §1
The nature of data set [5]: Ratio of drug level from brain to plasma in mouse at 7.7 mg/kg, po after 1.5 hrs. Conditions: brain and plasma, read-out: BPR. Details: dose 7.7 mg/kg, route oral. It is filed as ADME, organism-based. In short, it runs like this: as §1
Data set [6] is described as follows: Fraction unbound in mouse at 7.7 mg/kg, po. Details: dose 7.7 mg/kg, route oral. Conditions: in vivo, read-out: PPB. It is filed as ADME, organism-based. The gist of the method:
as §1

For data set [7], the system named is Mus musculus. Put plainly: Inhibition of L687414-induced hyperlocomotion in po dosed mouse assessed horizontal activity. It is filed as functional. In short, it runs like this: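 Oral dosing in mice against L-687,414-induced hyperlocomotion. Horizontal activity counts recorded over 60 min, mean per group, n = 8 per group. ID₅₀ is the dose producing 50% inhibition of the hyperlocomotion.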

Data set [8] relates to Mus musculus. The data set can be described thus: Inhibition of L687414-induced hyperlocomotion in po dosed mouse assessed horizontal activity at 8 ng/ml plasma concentration. The class given is functional, organism-based.
The next data set deals with Striatum. The data set can be described thus: Effect on plasma glycine level in rat striatum at 10 mg/kg, po. The class given is functional. The gist of the method: (§2)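 Rat striatal microdialysis after a 10 mg/kg oral dose. Extracellular glycine measured as fold over basal levels, with sampling stopped at 3 h. Plasma and brain exposures determined at 3 h post-dose. n = 6.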

A further data set deals with Brain. Put plainly: Effect on brain glycine level in rat striatum at 10 mg/kg, po. The class given is functional. The gist of the method:
as §2

Data set [9] in a line: Ratio of drug level from brain to plasma rat at 10 mg/kg, po. It is filed as ADME, organism-based. More on the design: dose 10 mg/kg, route oral. Conditions: brain and plasma, read-out: BPR. In short, it runs like this:
as §2

Data set [10] in a line: Genotoxicity in micronucleus (unknown origin) by MNT test.
A short description of data set [11]: Ratio of drug level in rat brain after 3 hrs to EC50 for human GlyT1 by [3H]glycine uptake assay.

One compound from ChEMBL document CHEMBL3259663, “3-Amido-3-aryl-piperidines: A Novel Class of Potent, Selective, and Orally Active GlyT1 Inhibitors” (ACS Med Chem Lett, 2014) can be followed below.

Calls of active or inactive are those of the source. The calls are words filed in the database; no cut-off is given here.

hERG (KCNH2), sequence (Q12809 whole entry): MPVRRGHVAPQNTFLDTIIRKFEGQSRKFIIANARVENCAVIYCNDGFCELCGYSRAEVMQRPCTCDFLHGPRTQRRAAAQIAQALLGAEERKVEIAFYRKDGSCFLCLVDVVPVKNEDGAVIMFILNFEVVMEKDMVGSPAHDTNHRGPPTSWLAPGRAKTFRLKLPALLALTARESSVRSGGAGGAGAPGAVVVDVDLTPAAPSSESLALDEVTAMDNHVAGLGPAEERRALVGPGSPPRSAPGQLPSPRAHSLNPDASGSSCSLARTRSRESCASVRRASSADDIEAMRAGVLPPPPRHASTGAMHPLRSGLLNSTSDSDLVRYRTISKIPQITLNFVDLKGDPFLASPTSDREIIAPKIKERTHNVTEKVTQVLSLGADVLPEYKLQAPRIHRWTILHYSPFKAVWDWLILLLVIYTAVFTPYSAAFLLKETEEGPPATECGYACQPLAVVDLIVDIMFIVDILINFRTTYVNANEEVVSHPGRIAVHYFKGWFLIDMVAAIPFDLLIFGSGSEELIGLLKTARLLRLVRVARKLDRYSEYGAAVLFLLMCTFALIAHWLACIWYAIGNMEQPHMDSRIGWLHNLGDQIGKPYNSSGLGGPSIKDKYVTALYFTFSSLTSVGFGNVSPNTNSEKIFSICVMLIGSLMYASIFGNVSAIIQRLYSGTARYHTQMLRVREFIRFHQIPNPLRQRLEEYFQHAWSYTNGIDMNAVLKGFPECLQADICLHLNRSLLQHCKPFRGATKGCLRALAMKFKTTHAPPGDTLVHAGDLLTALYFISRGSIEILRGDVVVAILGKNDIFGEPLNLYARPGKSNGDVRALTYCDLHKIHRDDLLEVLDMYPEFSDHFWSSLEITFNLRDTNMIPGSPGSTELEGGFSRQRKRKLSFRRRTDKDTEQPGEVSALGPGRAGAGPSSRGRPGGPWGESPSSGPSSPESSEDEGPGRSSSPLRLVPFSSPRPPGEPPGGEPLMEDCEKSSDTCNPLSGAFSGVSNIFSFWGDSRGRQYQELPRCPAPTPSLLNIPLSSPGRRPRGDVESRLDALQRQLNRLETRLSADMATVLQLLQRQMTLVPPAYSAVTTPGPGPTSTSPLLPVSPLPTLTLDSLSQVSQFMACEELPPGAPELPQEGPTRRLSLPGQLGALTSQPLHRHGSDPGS
Cytochrome P450 3A4, sequence (P08684 whole entry): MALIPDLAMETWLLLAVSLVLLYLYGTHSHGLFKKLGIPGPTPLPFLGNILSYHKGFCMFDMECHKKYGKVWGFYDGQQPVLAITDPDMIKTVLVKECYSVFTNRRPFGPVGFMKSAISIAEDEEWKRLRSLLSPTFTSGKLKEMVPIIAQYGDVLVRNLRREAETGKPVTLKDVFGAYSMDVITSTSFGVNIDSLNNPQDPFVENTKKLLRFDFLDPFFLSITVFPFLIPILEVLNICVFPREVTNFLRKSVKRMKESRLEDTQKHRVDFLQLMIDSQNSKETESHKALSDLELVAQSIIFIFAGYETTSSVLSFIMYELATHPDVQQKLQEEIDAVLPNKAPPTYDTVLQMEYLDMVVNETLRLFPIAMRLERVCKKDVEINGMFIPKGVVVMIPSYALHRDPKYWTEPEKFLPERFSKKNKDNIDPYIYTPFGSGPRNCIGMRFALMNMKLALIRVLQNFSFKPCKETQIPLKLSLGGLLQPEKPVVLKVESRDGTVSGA

With `COc1cc(C(F)(F)F)cc(SC)c1C(=O)N[C@@]1(c2ccccc2)CCCN(C)C1`, the microsomal CLint in data set [1] came out at 54 µL/min/mg. On hERG (KCNH2), this compound displayed an IC20 of 5.4 µM. The half-maximal inhibitory concentration (IC50) on Cytochrome P450 3A4 was more than 50 µM; at Cytochrome P450 2D6, 16 µM; against Cytochrome P450 2C9 it was more than 50 µM; at Cytochrome P450 2C19, 46 µM. Also, in the data set on MDR1 (P-gp), the efflux ratio came out at 0.9. Moreover, the Vd in data set [2] came out at 8 L/kg. Besides, the bioavailability in data set [3] is 100%. In [4], the half-life is 4.2 h. Besides, the Kp at 1.5 h in data set [5] is 4.3. Besides, the fraction unbound in data set [6] turned out to be 0.017. Moreover, in the data set on Mus musculus [7], the inhibition entry is “Dose-dependent effect”. Further, the ED50 in the data set with Mus musculus [7] (read-out: ID50 (the source's name)) is 1.5 mg/kg. Further, the inhibition entry with Mus musculus [8] was “Active”. Also, the Activity was 713 ng/mL with Striatum, 60 ng/mL in the data set with Brain and “Non-toxic” in data set [10]. The Kp in data set [9] is 0.08. Besides, the Ratio in data set [11] turned out to be 13.
